Laboratory results as given in ChEMBL document CHEMBL2016531, “Identification of NAE Inhibitors Exhibiting Potent Activity in Leukemia Cells: Exploring the Structural Determinants of NAE Specificity” (ACS Med Chem Lett, 2011).
Active and inactive are the calls of the source. The rule behind the calls is not given here.

Experiments:
Homo sapiens [1] = organism: Homo sapiens; test: Inhibition of human recombinant NAE assessed as inhibition of NEDD8-UbcH12 complex formation at >10 nM after 1.5 hrs by Western blot analysis
In short: (§1)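 Cell-free gel assay. Purified human recombinant E1 incubated with its matching Ub/Ubl and E2 in 50 mM HEPES pH 7.4, 5 mM MgCl2, 1–20 μM ATP. Inhibitor at 0, 0.001, 0.01, 0.1, 1 or 10 μM, 1.5 h at room temperature. Products resolved by SDS-PAGE, immunoblotted and detected by ECL; densitometry used for semiquantitation.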

Homo sapiens [2] = organism: Homo sapiens; test: Inhibition of human recombinant NAE assessed as inhibition of NEDD8-UbcH12 complex formation at <10 nM after 1.5 hrs by Western blot analysis; in short: as §1
Homo sapiens [3] = organism: Homo sapiens; test: Inhibition of human recombinant NAE assessed as inhibition of NEDD8-UbcH12 complex formation at 0.001 to 10 uM after 1.5 hrs by Western blot analysis; in short: as §1
[4] = biological target: SUMO-activating enzyme (Homo sapiens) (UniProt Q9UBE0+Q9UBT2); test: Inhibition of human recombinant SAE1/2 assessed as inhibition of SUMO1-UbcH9 complex formation at 0.001 to 10 uM after 1.5 hrs by Western blot analysis; format: protein-complex assay; in short: as §1
Homo sapiens [5] = organism: Homo sapiens; test: Inhibition of human recombinant UAE assessed as inhibition of UbcH6-Ub complex formation at 0.001 to 10 uM after 1.5 hrs by Western blot analysis; in short: as §1
Homo sapiens [6] = organism: Homo sapiens; test: Inhibition of human recombinant NAE assessed as inhibition of NEDD8-UbcH12 complex formation at 1 nM after 1.5 hrs by Western blot analysis; in short: as §1
Homo sapiens [7] = organism: Homo sapiens; test: Inhibition of human recombinant NAE assessed as inhibition of NEDD8-UbcH12 complex formation at 10 nM after 1.5 hrs by Western blot analysis; in short: as §1
[8] = biological target: Ubiquitin-like modifier-activating enzyme 5 (Homo sapiens) (UniProt Q9GZZ9); test: Inhibition of human recombinant UBA5 assessed as inhibition of […]-UFM1 complex formation at 10 uM after 1.5 hrs by Western blot analysis; in short: as §1
Ubiquitin-like modifier-activating enzyme 5 (Homo sapiens), sequence (Q9GZZ9 whole entry): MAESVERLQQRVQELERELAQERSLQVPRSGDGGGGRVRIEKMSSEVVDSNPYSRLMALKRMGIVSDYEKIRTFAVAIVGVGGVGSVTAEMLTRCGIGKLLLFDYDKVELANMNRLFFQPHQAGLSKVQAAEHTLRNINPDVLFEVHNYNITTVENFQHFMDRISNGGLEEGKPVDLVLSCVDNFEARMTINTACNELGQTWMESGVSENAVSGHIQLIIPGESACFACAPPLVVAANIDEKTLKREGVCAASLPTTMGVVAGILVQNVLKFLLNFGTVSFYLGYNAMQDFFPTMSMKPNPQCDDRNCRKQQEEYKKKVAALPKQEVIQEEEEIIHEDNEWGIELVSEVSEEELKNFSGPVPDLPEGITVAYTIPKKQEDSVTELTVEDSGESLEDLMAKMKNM

K562 = test: Antiproliferative activity against human K562 cells after 72 hrs by CellTiter-Glo assay; format: functional, cell-based; conditions: K562, 72 h
In short: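 K562 leukemia cells exposed to increasing concentrations for 72 h; growth and viability read by CellTiter-Glo luminescence.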

SMILES	inhibition (Homo sapiens [1])	inhibition (Homo sapiens [2])	inhibition (Homo sapiens [3])	inhibition [4]	inhibition (Homo sapiens [5])	inhibition (Homo sapiens [6])	inhibition (Homo sapiens [7])	inhibition [8]	EC50 (K562) [nM]
CCN(c1ncnc2c1ncn2[C@@H]1O[C@H](COS(N)(=O)=O)[C@@H](O)[C@H]1O)C(C)C	Active	inactive							
CCCNc1ncnc2c1ncn2[C@@H]1O[C@H](COS(N)(=O)=O)[C@@H](O)[C@H]1O			Active	Active	Active	inactive	< 63%	inactive	
Nc1ncnc2c1ncn2[C@@H]1O[C@H](COS(N)(=O)=O)[C@@H](O)[C@H]1O						< 16%			
CC(C)CC(C)Nc1ncnc2c1ncn2[C@@H]1O[C@H](COS(N)(=O)=O)[C@@H](O)[C@H]1O (stereo partly drawn)			Active	Active	Active			inactive	
NS(=O)(=O)OC[C@H]1O[C@@H](n2cnc3c(N4CCC5CCCCC5C4)ncnc32)[C@H](O)[C@@H]1O (stereo partly drawn)		inactive	Active	Active	Active			inactive	> 1000
CCCCCCCNc1ncnc2c1ncn2[C@@H]1O[C@H](COS(N)(=O)=O)[C@@H](O)[C@H]1O			Active	Active	Active	inactive		inactive	132
CC(C)(C)CC(C)(C)Nc1ncnc2c1ncn2[C@@H]1O[C@H](COS(N)(=O)=O)[C@@H](O)[C@H]1O			Active	Active	Active		inactive	inactive	> 1000
CNc1ncnc2c1ncn2[C@@H]1O[C@H](COS(N)(=O)=O)[C@@H](O)[C@H]1O						inactive	< 76%		
CCCCN(CC)c1ncnc2c1ncn2[C@@H]1O[C@H](COS(N)(=O)=O)[C@@H](O)[C@H]1O		inactive							
CC(C)(C)CCNc1ncnc2c1ncn2[C@@H]1O[C@H](COS(N)(=O)=O)[C@@H](O)[C@H]1O			Active	Active	Active		< 29%	inactive	929
CCCCCNc1ncnc2c1ncn2[C@@H]1O[C@H](COS(N)(=O)=O)[C@@H](O)[C@H]1O						< 62%			181
CCCCN(C)c1ncnc2c1ncn2[C@@H]1O[C@H](COS(N)(=O)=O)[C@@H](O)[C@H]1O	Active	inactive							
NS(=O)(=O)OC[C@H]1O[C@@H](n2cnc3c(Nc4ccccc4)ncnc32)[C@H](O)[C@@H]1O			Active	Active	Active			inactive	
CCC(C)Nc1ncnc2c1ncn2[C@@H]1O[C@H](COS(N)(=O)=O)[C@@H](O)[C@H]1O (stereo partly drawn)			Active	Active	Active		< 25%	inactive	> 1000
COCCNc1ncnc2c1ncn2[C@@H]1O[C@H](COS(N)(=O)=O)[C@@H](O)[C@H]1O									> 1000
NS(=O)(=O)OC[C@@H]1C[C@@H](n2ccc3c(N[C@H]4CCc5ccccc54)ncnc32)C[C@@H]1O [PEVONEDISTAT]			Active	Active	Active			inactive	108

SMILES	inhibition (Homo sapiens [1])	inhibition (Homo sapiens [2])	inhibition (Homo sapiens [3])	inhibition [4]	inhibition (Homo sapiens [5])	inhibition (Homo sapiens [6])	inhibition (Homo sapiens [7])	inhibition [8]	EC50 (K562) [nM]
NS(=O)(=O)OC[C@H]1O[C@@H](n2cnc3c(NCCCn4ccnc4)ncnc32)[C@H](O)[C@@H]1O			Active	Active	Active			inactive	
CN(Cc1ccccc1)c1ncnc2c1ncn2[C@@H]1O[C@H](COS(N)(=O)=O)[C@@H](O)[C@H]1O		inactive							
NS(=O)(=O)OC[C@H]1O[C@@H](n2cnc3c(NC4CCCCCCC4)ncnc32)[C@H](O)[C@@H]1O									380
CCCCCC(C)Nc1ncnc2c1ncn2[C@@H]1O[C@H](COS(N)(=O)=O)[C@@H](O)[C@H]1O (stereo partly drawn)			Active	Active	Active			inactive	203
CCCCN(CCCC)c1ncnc2c1ncn2[C@@H]1O[C@H](COS(N)(=O)=O)[C@@H](O)[C@H]1O		inactive	Active	Active	Active			inactive	
NS(=O)(=O)OC[C@H]1O[C@@H](n2cnc3c(NCCc4cccs4)ncnc32)[C@H](O)[C@@H]1O			Active	Active	Active			inactive	559
NS(=O)(=O)OC[C@H]1O[C@@H](n2cnc3c(NCC4COCCOCCOCCOCCO4)ncnc32)[C@H](O)[C@@H]1O (stereo partly drawn)			Active	Active	Active			inactive	> 1000
NS(=O)(=O)OC[C@H]1O[C@@H](n2cnc3c(N[C@@H]4C[C@H]5CCC4C5)ncnc32)[C@H](O)[C@@H]1O			Active	Active	Active			inactive	
CC(C)Nc1ncnc2c1ncn2[C@@H]1O[C@H](COS(N)(=O)=O)[C@@H](O)[C@H]1O	Active		Active	Active	Active			inactive	
NS(=O)(=O)OC[C@H]1O[C@@H](n2cnc3c(NCc4ccoc4)ncnc32)[C@H](O)[C@@H]1O	Active						100%		
CN(Cc1ccco1)c1ncnc2c1ncn2[C@@H]1O[C@H](COS(N)(=O)=O)[C@@H](O)[C@H]1O	Active	inactive	Active	Active	Active			inactive	> 1000
CCCCNc1ncnc2c1ncn2[C@@H]1O[C@H](COS(N)(=O)=O)[C@@H](O)[C@H]1O	Active					< 58%			
NS(=O)(=O)OC[C@H]1O[C@@H](n2cnc3c(NCC4CCCO4)ncnc32)[C@H](O)[C@@H]1O (stereo partly drawn)			Active	Active	Active			inactive	> 1000
CCN(CC)c1ncnc2c1ncn2[C@@H]1O[C@H](COS(N)(=O)=O)[C@@H](O)[C@H]1O		inactive	Active	Active	Active			inactive	
NS(=O)(=O)OC[C@H]1O[C@@H](n2cnc3c(N4CCOCC4)ncnc32)[C@H](O)[C@@H]1O		inactive							
NS(=O)(=O)OC[C@H]1O[C@@H](n2cnc3c(NCc4cccs4)ncnc32)[C@H](O)[C@@H]1O			Active	Active	Active		100%	inactive	114
